Measurements: ChEMBL document CHEMBL2390837, “Synthesis, cytotoxic activity and DNA-interaction studies of novel anthraquinone-thiosemicarbazones with tautomerizable methylene group” (Eur J Med Chem, 2013)
The source made the active and inactive calls. No cut-off for these calls is given here.

Experiments:
HeLa [1] = assay: Cell cycle arrest in human HeLa cells assessed as accumulation at G1 phase at 2 times IC50 after 24 hrs by propidium iodide staining-based FACS flow cytometric analysis (reference value: 51.97%); type: functional
HeLa [2] = assay: Cell cycle arrest in human HeLa cells assessed as accumulation at subG1 phase at IC50 after 24 hrs by propidium iodide staining-based FACS flow cytometric analysis (reference value: 9.10%); type: functional
HeLa [3] = assay: Cell cycle arrest in human HeLa cells assessed as accumulation at G2/M phase at IC50 after 24 hrs by propidium iodide staining-based FACS flow cytometric analysis (reference value: 21.66%); type: functional
HeLa [4] = assay: Induction of apoptosis in human HeLa cells at IC90 after 24 hrs by propidium iodide staining-based FACS flow cytometric analysis in presence of caspase-9 inhibitor Z-LEHD-FMK; type: functional, cell-based
DNA [5] = assay: Binding affinity to calf thymus DNA at 20 to 80 uM after 1.5 hrs by UV-vis spectrophotometric analysis; type: nucleic-acid assay; details: Bos taurus
Summary of the method: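 UV–Vis spectra (200–800 nm, 1 cm cells) of compound at 20, 40, 60 or 80 μM, with or without 0.12 mM CT-DNA. CT-DNA was dissolved in 10 mM Tris-HCl pH 7.9. Mixtures were in 40 mM bicarbonate buffer pH 8.4, incubated 1.5 h at 37 °C with occasional vortexing.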

MDA-MB-453 = assay: Cytotoxicity against human MDA-MB-453 cells after 72 hrs by MTT assay; type: functional, cell-based; details: MDA-MB-453, 72 h
Summary of the method: (§1)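 Cells seeded in 96-well plates: HeLa 2000, MDA-MB-361 7000, MDA-MB-453 3000, K562, A549 and MRC-5 5000 per well. Compounds added at 5–100 μM (final), DMSO ≤0.5%, in RPMI-1640 with 10% FBS. Added after 24 h, except K562 at 2 h after seeding. Exposure 72 h, then MTT 4 h at 37 °C, SDS solubilization, A570 read. IC50 is the mean ± SD of three independent experiments.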

K562 = assay: Cytotoxicity against human K562 cells after 72 hrs by MTT assay; type: functional, cell-based; details: K562, 72 h; summary of the method: as §1
HeLa [6] = assay: Cell cycle arrest in human HeLa cells assessed as accumulation at S phase at 2 times IC50 after 24 hrs by propidium iodide staining-based FACS flow cytometric analysis (reference value: 16.22%); type: functional
MRC5 = assay: Cytotoxicity against human MRC5 cells after 72 hrs by MTT assay; type: cell-based; details: MRC5, 72 h; summary of the method: as §1
[7] = system: Radical scavenging activity; assay: Antioxidant activity assessed as DPPH radical scavenging activity after 30 mins by spectrophotometric analysis; type: functional
Summary of the method: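 Test solutions at 8–1000 μM in methanol mixed 1:1 by volume with 200 μM DPPH in methanol, kept 30 min in the dark at room temperature. Absorbance read at 517 nm against blanks without DPPH. Percent scavenging = (A_DPPH − A_sample)/A_DPPH × 100. IC50 (concentration halving DPPH absorbance) read from a plot of % versus concentration. Ascorbic acid and BHT used as standards.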

HeLa [8] = assay: Induction of apoptosis in human HeLa cells at IC90 after 24 hrs by propidium iodide staining-based FACS flow cytometric analysis in presence of caspase-3 inhibitor Z-DEVD-FMK; type: functional, cell-based
MDA-MB-361 = assay: Cytotoxicity against human MDA-MB-361 cells after 72 hrs by MTT assay; type: functional, cell-based; details: MDA-MB-361, 72 h; summary of the method: as §1
A549 = assay: Cytotoxicity against human A549 cells after 72 hrs by MTT assay; type: functional, cell-based; details: A549, 72 h; summary of the method: as §1
DNA [9] = assay: Binding affinity to calf thymus DNA after 1.5 hrs by spectroscopic titration; type: nucleic-acid assay; details: Bos taurus
Summary of the method: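 Absorbance titration in 40 mM bicarbonate buffer pH 8.4. Compound held fixed at 40 μM, CT-DNA varied at (0.2–1.6) × 10⁻⁴ M. Mixtures incubated 1.5 h at 37 °C, then UV–Vis spectra recorded from 200 to 800 nm. K_B taken from a plot of [DNA]/(εA − εF) versus [DNA].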

HeLa [10] = assay: Cell cycle arrest in human HeLa cells assessed as accumulation at S phase at IC50 after 24 hrs by propidium iodide staining-based FACS flow cytometric analysis (reference value: 16.22%); type: functional
HeLa [11] = assay: Induction of apoptosis in human HeLa cells at IC90 after 24 hrs by propidium iodide staining-based FACS flow cytometric analysis in presence of caspase-8 inhibitor Z-IETD-FMK; type: functional, cell-based
HeLa [12] = assay: Cytotoxicity against human HeLa cells after 72 hrs by MTT assay; type: functional, cell-based; summary of the method: as §1
Escherichia coli [13] = assay: Induction of Escherichia coli XL1 blue pUC18 DNA cleavage assessed as conversion of supercoiled DNA to relaxed circular DNA at 2 mM after 90 mins by agarose gel electrophoresis
Summary of the method: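 Supercoiled pUC18 (262 ng, from E. coli XL1 blue) incubated with 2 mM compound in 20 μL of 40 mM bicarbonate buffer pH 8.4 at 37 °C for 90 min. Reaction stopped with loading buffer. Analyzed on 1% agarose in TAE pH 8.24 at 80 V and stained with ethidium bromide (0.5 µg/mL).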

HeLa [14] = assay: Cell cycle arrest in human HeLa cells assessed as accumulation at subG1 phase at 2 times IC50 after 24 hrs by propidium iodide staining-based FACS flow cytometric analysis (reference value: 9.10%); type: functional
HeLa [15] = assay: Cell cycle arrest in human HeLa cells assessed as accumulation at G1 phase at IC50 after 24 hrs by propidium iodide staining-based FACS flow cytometric analysis (reference value: 51.97%); type: functional
HeLa [16] = assay: Cell cycle arrest in human HeLa cells assessed as accumulation at G2/M phase at 2 times IC50 after 24 hrs by propidium iodide staining-based FACS flow cytometric analysis (reference value: 21.66%); type: functional
HeLa [17] = assay: Cell cycle arrest in human HeLa cells assessed as accumulation at subG1 phase after 24 hrs by propidium iodide staining-based FACS flow cytometric analysis; type: functional
Escherichia coli [18] = assay: Induction of Escherichia coli XL1 blue pUC18 DNA cleavage assessed as conversion of supercoiled DNA to relaxed circular DNA at 1:1 compound to iron molar ratio after 90 mins by agarose gel electrophoresis in presence of Fe3+
Summary of the method: (§2)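 AQ-thiosemicarbazone (4 μL of 10 mM) preincubated 60 min at 37 °C in bicarbonate buffer with 2 μL of FeSO₄ or FeCl₃ (20 mM or 40 mM stock). pUC18 (2 μL) then added and incubated a further 90 min. Products run on 1% agarose in TAE at 80 V and stained with ethidium bromide (0.5 µg/mL).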

Escherichia coli [19] = assay: Induction of Escherichia coli XL1 blue pUC18 DNA cleavage assessed as conversion of supercoiled DNA to relaxed circular DNA at 1:1 compound to iron molar ratio after 90 mins by agarose gel electrophoresis in presence of Fe2+; summary of the method: as §2
Escherichia coli [20] = assay: Induction of Escherichia coli XL1 blue pUC18 DNA cleavage assessed as conversion of supercoiled DNA to relaxed circular DNA at 1:2 compound to iron molar ratio after 90 mins by agarose gel electrophoresis in presence of Fe2+; summary of the method: as §2
Escherichia coli [21] = assay: Induction of Escherichia coli XL1 blue pUC18 DNA cleavage assessed as conversion of supercoiled DNA to relaxed circular DNA at 1:2 compound to iron molar ratio after 90 mins by agarose gel electrophoresis in presence of Fe3+; summary of the method: as §2

Structure (SMILES)	Activity (DNA [5])	IC50 [7]	Activity (Escherichia coli [13])	Activity (HeLa [1])	Activity (HeLa [2])	Activity (HeLa [3])	Activity (HeLa [4])	IC50 (MDA-MB-453)	IC50 (K562)	Activity (HeLa [6])	IC50 (MRC5)	Activity (HeLa [8])	IC50 (MDA-MB-361)	IC50 (A549)	Activity (HeLa [10])	Activity (HeLa [11])	IC50 (HeLa [12])	Activity (HeLa [14])	Activity (HeLa [15])	Activity (HeLa [16])	also measured
CCOC(=O)/C(CC(=O)c1cccc2c1C(=O)c1ccccc1C2=O)=N/NC(N)=S	Active	20.5 µM	inactive	Active	Active	Active	Active	13.6 µM	7.99 µM	Active	36.2 µM	Active	30.7 µM	29 µM	Active	Active	14.4 µM	Active	Active	Active	Kb (DNA [9]): 0.55 ×10⁹ /M
CCOC(=O)/C(CC(=O)c1cccc2c1C(=O)c1ccccc1C2=O)=N\NC(=S)Nc1ccccc1	Active	26.2 µM	inactive	44.72%	11.21%	24.11%	Active	6.91 µM	3.59 µM	19.4%	11.8 µM	Active	6.61 µM	9.89 µM	17.82%	Active	8.19 µM	23.74%	44.66%	7.61%	Kb (DNA [9]): 9.3 ×10⁹ /M; Activity (HeLa [17]): Dose-dependent effect
CCCCCCNC(=S)N/N=C(/CC(=O)c1cccc2c1C(=O)c1ccccc1C2=O)C(=O)OCC	Active	26.1 µM	inactive	36.66%	25.02%	19.83%	Active	19.6 µM	5.86 µM	17.17%	42.1 µM	Active	4.45 µM	43.6 µM	14.62%	Active	7.66 µM	37.32%	37.89%	3.84%	Activity (Escherichia coli [18]): inactive; Activity (Escherichia coli [19]): inactive; Activity (Escherichia coli [20]): Active; Activity (HeLa [17]): Dose-dependent effect; Activity (Escherichia coli [21]): inactive

More lines, main results first:

Activity (DNA [5])	IC50 [7]	Activity (Escherichia coli [13])	Structure (SMILES)	Activity (HeLa [1])	Activity (HeLa [2])	Activity (HeLa [3])	Activity (HeLa [4])	IC50 (MDA-MB-453)	IC50 (K562)	Activity (HeLa [6])	IC50 (MRC5)	Activity (HeLa [8])	IC50 (MDA-MB-361)	IC50 (A549)	Activity (HeLa [10])	Activity (HeLa [11])	IC50 (HeLa [12])	Activity (HeLa [14])	Activity (HeLa [15])	Activity (HeLa [16])	also measured
Active	41 µM	inactive	CCOC(=O)/C(CC(=O)c1cccc2c1C(=O)c1ccccc1C2=O)=N\NC(=S)Nc1ccc(C)cc1	Active	Active	Active	Active	11.3 µM	3.97 µM	Active	30.3 µM	Active	32.6 µM	22.5 µM	Active	Active	21 µM	Active	Active	Active	Kb (DNA [9]): 2.91 ×10⁹ /M
Active	66.5 µM	inactive	CCOC(=O)/C(CC(=O)c1cccc2c1C(=O)c1ccccc1C2=O)=N\NC(=S)NCc1cccs1	40.07%	28.61%	15.34%	Active	13.5 µM	2.8 µM	13.79%	24.4 µM	Active	25.4 µM	12.9 µM	20.62%	Active	8.25 µM	36.27%	32.36%	3.79%	Activity (HeLa [17]): Dose-dependent effect
